Assay results collected from several papers.
Lines come from different studies, so protocols differ.
Target: Serine/threonine-protein kinase MRCK beta (CDC42BPB, Homo sapiens, UniProt Q9Y5S2)

`O=C1Nc2ccc(Cl)cc2C1=Cc1cc(Cl)c(O)c(Cl)c1` gave a remaining signal of 91.4% (cell-free assay; 0.5 µM).
`CSc1cccnc1N1CCN(Cc2nc3ccccc3[nH]2)CC1` gave a remaining binding of 100% (cell-free assay, competition with immobilised ligand; 1 µM).
For `COc1cc(Cl)c(C(=O)N[C@@H](CN[C@H]2CC[C@@H](N)CC2)Cc2ccc(C#N)cc2)cc1-c1ccc(CN[C@H](C)c2ccc(C)cc2)o1`, the remaining activity was 100% (enzyme activity, inhibitor; 1 µM).
The remaining binding of `CS(=O)(=O)c1cc(C2(NC(=O)c3cncc4c3cnn4-c3ccc(F)cc3)CC2)ccn1` is reported as 100% (cell-free assay, competition with immobilised ligand; 1 µM).
The inhibition of `COc1cc2ncnc(Nc3ccc(Oc4ccccc4)cc3C)c2cc1OC` is reported as -5% (enzyme activity, inhibitor; 1 µM).
`Oc1cccc(-c2nc(N3CCOCC3)c3oc4ncccc4c3n2)c1` has a remaining signal of 99.4% (cell-free assay; 0.5 µM).
`c1ccc(CNc2nc(N3CCOc4ccccc43)nc3c2CCCC3)cc1` has an inhibition of -0.5% (target engagement in cells, inhibitor, chemoproteomics; 20 mM).
`Cc1c(NC(=O)c2cc(C(N)=O)nc3cc(F)ccc23)c(C(F)(F)F)nn1Cc1ccc(C#N)cc1` gave a remaining binding of 100% (cell-free assay, competition with immobilised ligand; 1 µM).
`CC(C)(O)[C@H]1CC[C@H](Nc2ccc3ncc(-c4cccc(C(F)(F)F)c4)n3n2)CC1` has a remaining activity of 98.9% (enzyme activity, inhibitor; 1 µM).
For `O=C(Nc1cnn(-c2csc(C(=O)NC3COC3)c2)c1)Nc1c(F)cccc1Cl`, the remaining activity was 89% (enzyme activity, inhibitor; 5 µM).
With `O=C1NC(=O)c2cc(Nc3ccc(F)cc3)c(Nc3ccc(F)cc3)cc21` the remaining signal was 100% (cell-free assay; 0.5 µM).
With `O=C(NS(=O)(=O)c1ccc(NCC2CCOCC2)c([N+](=O)[O-])c1)c1ccc(N2CCN(Cc3ccc(C(F)(F)F)cc3-c3ccc(Cl)cc3)CC2)cc1Oc1cnc2[nH]ccc2c1` the remaining binding was 94% (cell-free assay, competition with immobilised ligand; 1 µM).
The remaining activity of `O=c1cc(-c2cccc3c2Sc2ccccc2S3)oc(N2CCOCC2)c1` is reported as 103% (enzyme activity, inhibitor; 0.5 µM).
For `O=C(Nc1cccnn1)N1CCC(=Cc2cccc(Oc3ccc(C(F)(F)F)cn3)c2)CC1`, the remaining binding was 100% (cell-free assay, competition with immobilised ligand; 1 µM).
With `CCCOc1ccc(OC)c(F)c1C(=O)c1ccc(C(=O)N[C@@H]2CNC[C@H]2NC(=O)c2ccc3[nH]ncc3c2)cc1` the remaining activity was 0% (enzyme activity, inhibitor; 10 µM).
The inhibition of `CCCS(=O)(=O)Nc1ccc(F)c(C(=O)c2c[nH]c3ncc(-c4ccc(Cl)cc4)cc23)c1F` is reported as under 10% (enzyme activity, inhibitor; 1 µM).
For `CCN(CC)CCNC(=O)c1c(C)[nH]c(/C=C2\C(=O)Nc3ccc(F)cc32)c1C`, the inhibition was 17% (enzyme activity, inhibitor; 10 µM).
With `CCc1ccccc1C(=O)Nc1n[nH]c2c(C)c(F)c(C3C(C#N)=C(C)N(C)C(C)=C3C#N)cc12` the remaining binding was 100% (cell-free assay, competition with immobilised ligand; 1 µM).
With `CNC(=O)c1cc(Oc2ccc(NC(=O)Nc3ccc(Cl)c(C(F)(F)F)c3)cc2)ccn1` the inhibition was 0% (enzyme activity, inhibitor; 10 µM).
For `Cc1c(C(=O)O)cc(-c2ccc(C3CCNCC3)cc2)c2ccc(-c3ccc(C(F)(F)F)cc3)cc12`, the remaining binding was 100% (cell-free assay, competition with immobilised ligand; 1 µM).
The remaining activity of `CCN(CC)c1ccc(C2=NNC(=O)CC2C)cc1[N+](=O)[O-]` (centres unmarked) is reported as 101% (enzyme activity, inhibitor; 10 µM).
The remaining activity of `CC(C)(C)c1nc2c(s1)c1nc(N)ncc1c1ccc(NS(=O)(=O)c3c(F)cccc3F)c(F)c12` is reported as 100% (enzyme activity, inhibitor, radiometric; 1 µM).
For `Cc1ccc(Nc2nccc(N(C)c3ccc4c(C)n(C)nc4c3)n2)cc1S(N)(=O)=O`, the inhibition was 11% (enzyme activity, inhibitor; 10 µM).
`Nc1ncnc2occ(-c3ccc(NC(=O)Nc4cc(C(F)(F)F)ccc4F)cc3)c12` has a remaining activity of 33% (enzyme activity, inhibitor; 20 µM).
`Cc1nc(N2CC[C@@H](O)C2)ncc1-c1cc(C(F)(F)F)cc2[nH]ncc12` has a remaining binding of 100% (cell-free assay, competition with immobilised ligand; 1 µM).
`CC/C(=N\NC(=O)C(C)Nc1ccccc1)c1ccc(O)c(C)c1O` (centres unmarked) gave an inhibition of 7.1% (enzyme activity, inhibitor; 0.1 µM).
